Among the data in ChEMBL document CHEMBL1138778, “Effects of altering the electronics of 2-methoxyestradiol on cell proliferation, on cytotoxicity in human cancer cell cultures, and on tubulin polymerization” (J Med Chem, 2004) are GI50 and IC50 values, retold here.

One may read the GI50 as the concentration that inhibits growth by half. Higher therefore signals less potent growth inhibition. For orientation: IC50 means the midpoint of a concentration-inhibition curve. A low value points to greater potency.

Experiment [1] deals with OVCAR-3. Put plainly: Growth inhibitory concentration against human ovarian OVCAR-3 cancer cell line. It is filed as functional. Summed up: (§1)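 Human cancer cell line antiproliferative screen, compounds tested over 10^-4 to 10^-8 M. GI50 is the concentration giving 50% growth inhibition of the individual cell line. GI50 values outside the tested range were set to the range limits (10^-8 or 10^-4 M) when averaging across all lines tested to give the mean graph midpoint.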

The next experiment deals with HCT-116. Put plainly: Growth inhibitory concentration against human colon cancer HCT116 cell line. The format is functional. The method in brief: (§2)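 Screen over 10^-4 to 10^-8 M in a human cancer cell line panel. GI50 is the concentration giving 50% growth inhibition of the individual cell line.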
In experiment [2] the test system is UACC-62. Put plainly: Growth inhibitory concentration against human melanoma UACC-62 cancer cell line. It is filed as functional. Summed up: as §1
Experiment [3] has as its system MDA-MB-435. Description: Growth inhibitory concentration against human breast MDA-MB-435 cancer cell line. It is filed as functional. The method in brief:
as §1

The subject of experiment [4] is SN12C. Put plainly: Growth inhibitory concentration against human renal SN12C cancer cell line. It is filed as functional. Summed up:
as §1

The nature of experiment [5]: Growth inhibitory concentration against human cancer cell line. It is filed as functional. As to conditions: Cancer cell lines. The method in brief:
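NCI human cancer cell line antiproliferative screen, tested over 10^-4 to 10^-8 M. GI50 is the concentration giving 50% growth inhibition of each cell line. The mean graph midpoint is the average GI50 across all lines tested, with values outside the range set to 10^-8 or 10^-4 M.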

The test system of the next experiment is HOP-62. Put plainly: Growth inhibitory concentration against human lung cancer HOP-62 cell line. The format is functional. Summed up: as §2
Experiment [6] has as its system DU-145. Put plainly: Growth inhibitory concentration against human prostate DU-145 cancer cell line. The format is functional. The method in brief: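 Human cancer cell line screen across 10^-4 to 10^-8 M compound. GI50 is the concentration giving 50% growth inhibition of the individual cell line. GI50 values below or above the tested range were taken as 10^-8 M or 10^-4 M.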

Another experiment concerns the target Tubulin beta chain (Bos taurus, UniProt Q6B856). Put plainly: Inhibitory concentration against bovine brain tubulin polymerization. The format is functional. Summed up:
(§3)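 Bovine brain tubulin, 1.2 mg/mL (12 μM), was preincubated with a range of compound concentrations and then chilled on ice. GTP was added and assembly followed by turbidity at 350 nm for 20 min at 26 °C. IC50 is the concentration halving assembly at 20 min, from at least two independent assays.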

The test system of experiment [7] is SF-539. Put plainly: Growth inhibitory concentration against human CNS SF-539 cancer cell line. The format is functional. The method in brief: as §1
The next experiment deals with MDA-MB-231. Description: Inhibitory concentration against growth of MDA-MB-231 cancer cell line. It is filed as functional, cell-based. The following applies: Homo sapiens. Summed up:
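MDA-MB-231 cells in DMEM/F12 (1:1) with 10% FBS, seeded at 1000 cells/well and attached overnight. Cells were exposed to compound for 48 h. Proliferation was read by BrdU-incorporation colorimetric ELISA or by cell counting, in triplicate, with experiments repeated at least twice.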

Experiment [8] has as its system HUVEC. Description: Inhibitory concentration against growth of HUVEC […] cell line. The format is functional, cell-based. The following applies: Homo sapiens. The method in brief:
(§4)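 HUVEC, used up to five passages in EGM with bovine brain extract and antibiotic-antimycotic, seeded at 3000 cells/well and attached overnight. Cells were exposed to compound for 48 h. Proliferation was read by BrdU-incorporation colorimetric ELISA or by cell counting, in triplicate, with experiments repeated at least twice.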

Experiment [9] has as its system DU-145. Description: Growth inhibitory concentration required against human prostate DU-145 cancer cell line. It is filed as functional. Summed up:
as §2

Another experiment addresses Tubulin (Bos taurus, UniProt Q6B856+Q862L2+Q862F3). Put plainly: Inhibitory concentration against bovine tubulin polymerization. It is filed as functional. Summed up: as §3
The nature of experiment [10]: Average concentration required for 50% growth inhibition of human cancer cell line (tested). The format is functional. The following applies: Cancer cell lines. Summed up: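 Mean graph midpoint: average of the individual cell line GI50 values across all cancer lines screened over 10^-4 to 10^-8 M. GI50 values falling outside this range were set to 10^-8 M (below) or 10^-4 M (above).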

Experiment [11] relates to OVCAR-3. Put plainly: Growth inhibitory concentration required against human ovarian OVCAR-3 cancer cell line. It is filed as functional. Summed up:
as §2

Experiment [12] has as its system SF-539. Description: Growth inhibitory concentration required against human CNS SF-539 cancer cell line. It is filed as functional. Summed up:
as §2

Experiment [13] relates to SN12C. Put plainly: Growth inhibitory concentration required for against human renal SN12C cancer cell line. It is filed as functional. The method in brief: as §2
The test system of experiment [14] is UACC-62. Description: Growth inhibitory concentration required against human melanoma UACC-62 cancer cell line. The format is functional. Summed up:
as §2

Experiment [15] relates to MDA-MB-435. Description: Growth inhibitory concentration required against human breast MDA-MB-435 cancer cell line. The format is functional. Summed up:
as §2

Experiment [16] relates to HUVEC. Put plainly: Inhibitory concentration required against growth of HUVEC […] cell line. The following applies: Homo sapiens. The format is functional, cell-based. The method in brief:
as §4

Chain of Tubulin beta chain (Q6B856 whole entry): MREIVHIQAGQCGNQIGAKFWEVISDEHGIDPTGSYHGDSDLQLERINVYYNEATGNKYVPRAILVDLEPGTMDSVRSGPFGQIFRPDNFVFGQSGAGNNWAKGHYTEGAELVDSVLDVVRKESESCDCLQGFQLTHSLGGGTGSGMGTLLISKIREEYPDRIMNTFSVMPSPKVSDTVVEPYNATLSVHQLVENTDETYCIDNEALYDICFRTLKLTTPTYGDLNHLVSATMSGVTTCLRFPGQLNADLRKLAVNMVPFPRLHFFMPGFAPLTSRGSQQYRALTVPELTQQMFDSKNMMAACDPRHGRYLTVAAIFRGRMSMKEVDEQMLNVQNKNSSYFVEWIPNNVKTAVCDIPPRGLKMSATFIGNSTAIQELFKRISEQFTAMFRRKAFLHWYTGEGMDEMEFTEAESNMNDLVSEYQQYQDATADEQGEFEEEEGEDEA

As for `COc1cc2c(cc1O)CC[C@@H]1[C@@H]2CC[C@]2(C)[C@@H](O)CC[C@@H]12` [2-METHOXYESTRADIOL], the GI50 in the experiment on OVCAR-3 [1] came to 0.21 µM; in the experiment with HCT-116, 0.47 µM; in the experiment on UACC-62 [2] it was 0.36 µM; with MDA-MB-435 [3], 0.08 µM; in the experiment on SN12C [4] it was 0.95 µM; in [5], 1.3 µM. The GI50 with HOP-62 was found to be 0.7 µM; in the experiment with DU-145 [6] it was 1.8 µM; in the experiment on SF-539 [7] it was 0.32 µM. The same compound had a half-inhibitory concentration (IC50) on Tubulin beta chain of 5.3 µM.
As for `C/C=C/c1cc2c(cc1O)CC[C@@H]1[C@@H]2CC[C@]2(C)[C@@H](O)CC[C@@H]12`, the IC50 in the experiment on MDA-MB-231 amounted to 0.65 µM; with HUVEC [8], 0.59 µM.
For the compound `CCOc1cc2c(cc1O)CC[C@@H]1[C@@H]2CC[C@@]2(C)[C@H]1CC[C@]2(C)O`, the GI50 came to 5.2 µM with DU-145 [9]; 3.5 µM in the experiment with HCT-116; 4.7 µM in experiment [10]; 5 µM in the experiment on HOP-62; 2.8 µM in the experiment with OVCAR-3 [11]; 2.8 µM in the experiment with SF-539 [12]. Besides, the values for the GI50 in the experiment on SN12C [13], with UACC-62 [14] and in the experiment with MDA-MB-435 [15] were 4.5 µM, 3.74 µM and 1.3 µM, respectively. The concentration for half-maximal inhibition (IC50) on Tubulin is 4.8 µM; in the experiment on MDA-MB-231, 18.4 µM; in the experiment on HUVEC [16], 5.7 µM.
For the compound `COc1cc2c(cc1O)CC[C@@H]1[C@@H]2CC[C@@]2(C)[C@H]1CC[C@]2(C)O`, the GI50 with DU-145 [9] came to 12.3 µM; in the experiment on HCT-116, 2.8 µM; in experiment [10], 10.2 µM; in the experiment with HOP-62, 15.2 µM; in the experiment with OVCAR-3 [11] it was 7.1 µM; with SF-539 [12] it was 6.9 µM. Moreover, the 50% growth inhibitory concentration (GI50) was found to be 7.8 µM in the experiment with SN12C [13], 6.3 µM in the experiment on UACC-62 [14] and 1.4 µM in the experiment with MDA-MB-435 [15]. Further, the 50% inhibitory concentration (IC50) at Tubulin was over 40 µM; with MDA-MB-231, 3.33 µM; in the experiment with HUVEC [16], 2.4 µM.
Regarding `COCc1cc2c(cc1O)CC[C@@H]1[C@@H]2CC[C@]2(C)[C@@H](O)CC[C@@H]12`, the GI50 is 64.6 µM with DU-145 [9]; 33.1 µM in the experiment on HCT-116; 38 µM in experiment [10]; 83.2 µM with HOP-62; 40.7 µM in the experiment with OVCAR-3 [11]; 33.9 µM with SF-539 [12]. Besides, the concentration for 50% growth inhibition (GI50) with SN12C [13] was determined as 56.2 µM; in the experiment on UACC-62 [14], 24.5 µM; with MDA-MB-435 [15] it was 7.8 µM. Also, the IC50 is over 40 µM against Tubulin, 54 µM in the experiment with MDA-MB-231 and 28.8 µM with HUVEC [16].
As to `CC(=O)Oc1cc2c(cc1C(C)(F)F)[C@H]1CC[C@]3(C)[C@@H](OC(C)=O)CC[C@H]3[C@@H]1CC2`, the GI50 with DU-145 [9] is 13.8 µM; with HCT-116, 10.7 µM; in [10] it was 11.7 µM; in the experiment with HOP-62, 31.6 µM; in the experiment with OVCAR-3 [11], 1.9 µM; in the experiment on SF-539 [12], 20 µM. Also, the GI50 with SN12C [13] was 27.5 µM; in the experiment with UACC-62 [14] it was 12.3 µM; in the experiment on MDA-MB-435 [15], 20.9 µM. The IC50 on Tubulin was over 40 µM; with MDA-MB-231, 95.9 µM; in the experiment with HUVEC [16], 32.3 µM.
